Experimental data published in ChEMBL document CHEMBL4673342, “Lipid-Lowering Activities of Cucurbitacins Isolated from Trichosanthes cucumeroides and Their Synthetic Derivatives” (2020).
Active and inactive are the calls of the source. No cut-off for these calls is given here.

tested on: HepG2; experiment: Induction of […] uptake in human HepG2 cells at 5 uM by DIL probe based fluorescence assay; format: functional, cell-based
How it was run: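 HepG2 cells (passages 4–11) in DMEM/10% FBS were treated with DMSO or compound at 5 µM, then given DiI-labelled human plasma LDL (20 µg/mL) for 3 h at 37 °C in the dark. After ice-cold PBS/0.4% albumin rinses, cell-bound dye was extracted with isopropanol and fluorescence read at 520–578 nm. Uptake rate is relative to DMSO. Positive control nagilactone B at 5 µM; n = 3.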

| Compound | Activity |
| --- | --- |
| CC(=O)OC(C)(C)CCC(=O)[C@](C)(O)[C@H]1[C@H](O)C[C@@]2(C)[C@@H]3CC=C(C(C)(C)O)[C@@H](CC(=O)O)[C@]3(C)C(=O)C[C@]12C | Active |
| CC(=O)OC1C[C@@H]2C(=CC(=O)[C@@H]3[C@@]2(C)C(=O)C[C@]2(C)[C@@H]([C@@](C)(O)C(=O)CCC(C)(C)OC(C)=O)[C@H](OC(C)=O)C[C@@]32C)C(C)(C)C1O (stereo not given in full) | Active |
| CC(=O)OC(C)(C)/C=C/C(=O)[C@](C)(O)[C@H]1[C@H](O)C[C@@]2(C)[C@@H]3CC=C4[C@@H](C[C@H](OC(=O)c5ccccc5)C(=O)C4(C)C)[C@]3(C)C(=O)C[C@]12C | inactive |
| CC(=O)OC(C)(C)CCC(=O)[C@](C)(O)[C@H]1[C@H](OC(=O)c2ccccc2)C[C@@]2(C)[C@@H]3CC=C4[C@@H](C[C@H](OC(=O)c5ccccc5)C(=O)C4(C)C)[C@]3(C)C(=O)C[C@]12C | inactive |
| CO[C@@H](CC(=O)[C@](C)(O)[C@H]1[C@H](O)C[C@@]2(C)[C@@H]3CC=C4[C@@H](C[C@H](O)C(=O)C4(C)C)[C@]3(C)C(=O)C[C@]12C)C(C)(C)O | Active |
| CC(=O)OC(C)(C)CCC(=O)[C@](C)(O)[C@H]1C(=O)C[C@@]2(C)[C@@H]3CC=C4[C@@H](CC(=O)C(=O)C4(C)C)[C@]3(C)C(=O)C[C@]12C | inactive |
| CC1(C)C(=O)[C@@H](O)C[C@@H]2C1=CC[C@@H]1[C@@]2(C)C(=O)C[C@]2(C)[C@@H]([C@@](C)(O)C(=O)C[C@@H](O)C(C)(C)O)[C@H](O)C[C@@]12C | Active |
| CC(=O)O[C@@H]1C[C@@]2(C)[C@@H]3CC=C4[C@@H](CC(=O)[C@H](O)C4(C)C)[C@]3(C)C(=O)C[C@]2(C)[C@H]1[C@@](C)(O)C(=O)/C=C/C(C)(C)OC(C)=O | inactive |
| CC(=O)OC(C)(C)[C@H](O)CC(=O)[C@](C)(O)[C@H]1[C@H](O)C[C@@]2(C)[C@@H]3[C@@H](O)C=C4[C@@H](CC(=O)[C@@H](O)C4(C)C)[C@]3(C)C(=O)C[C@]12C | Active |
| CC(=O)OC(C)(C)/C=C/C(=O)[C@](C)(O)[C@H]1[C@H](O)C[C@@]2(C)[C@@H]3[C@@H](O)C=C4[C@@H](C[C@H](O)C(=O)C4(C)C)[C@]3(C)C(=O)C[C@]12C | Active |
| CC(=O)O[C@@H]1C[C@@]2(C)[C@@H]3CC=C4[C@@H](CC(=O)[C@H](OC(C)=O)C4(C)C)[C@]3(C)C(=O)C[C@]2(C)[C@H]1[C@@](C)(O)C(=O)/C=C/C(C)(C)OC(C)=O | inactive |
| CC(=O)OC(C)(C)/C=C/C(=O)[C@](C)(O)[C@H]1[C@H](OC(=O)c2ccccc2)C[C@@]2(C)[C@@H]3CC=C4[C@@H](C[C@H](OC(=O)c5ccccc5)C(=O)C4(C)C)[C@]3(C)C(=O)C[C@]12C | inactive |
| CC1(C)C(=O)[C@@H](O)C[C@@H]2C1=C[C@H](O)[C@@H]1[C@@]2(C)C(=O)C[C@]2(C)[C@@H](C=O)[C@H](O)C[C@@]12C | Active |
| CC(=O)OC(C)(C)/C=C/C(=O)[C@](C)(O)[C@H]1[C@H](O)C[C@@]2(C)[C@@H]3[C@@H](O)C=C4[C@@H](CC(=O)[C@H](O)C4(C)C)[C@]3(C)C(=O)C[C@]12C | Active |
| CC(=O)OC(C)(C)CCC(=O)[C@](C)(O)[C@H]1[C@H](O)C[C@@]2(C)[C@@H]3CC=C4[C@@H](C[C@H](OC(=O)CCC(=O)O)C(=O)C4(C)C)[C@]3(C)C(=O)C[C@]12C | inactive |
| CC(=O)OC(C)(C)/C=C/C(=O)[C@](C)(O)[C@H]1[C@H](O)C[C@@]2(C)[C@@H]3CC=C4[C@@H](CC(=O)[C@H](O)C4(C)C)[C@]3(C)C(=O)C[C@]12C | Active |
| CC(=O)OC(C)(C)CCC(=O)[C@](C)(O)[C@H]1[C@H](O)C[C@@]2(C)[C@@H]3CC=C4[C@@H](C[C@H](OC5O[C@H](CO)[C@@H](O)[C@H](O)[C@H]5C)C(=O)C4(C)C)[C@]3(C)C(=O)C[C@]12C (stereo not given in full) | Active |
| CC(=O)OC(C)(C)CCC(=O)[C@](C)(O)[C@H]1[C@H](O)C[C@@]2(C)[C@@H]3CC=C4[C@@H](CC(=O)OC4(C)C)[C@]3(C)C(=O)C[C@]12C | Active |
| CC(=O)OC(C)(C)/C=C/C(=O)[C@](C)(O)[C@H]1C(=O)C[C@@]2(C)[C@@H]3CC=C4[C@@H](C[C@H](O)C(=O)C4(C)C)[C@]3(C)C(=O)C[C@]12C | inactive |
| CC(C)(O)/C=C/C(=O)[C@](C)(O)[C@H]1[C@H](O)C[C@@]2(C)[C@@H]3CC=C4[C@@H](CC(O)C(=O)C4(C)C)[C@]3(C)C(=O)C[C@]12C (stereo not given in full) | Active |
| CC(=O)O[C@H]1C(=O)C[C@@H]2C(=CC[C@@H]3[C@@]2(C)C(=O)C[C@]2(C)[C@@H]([C@@](C)(O)C(=O)/C=C/C(C)(C)OC(C)=O)[C@H](O)C[C@@]32C)C1(C)C | inactive |
| CC(=O)OC(C)(C)CCC(=O)[C@](C)(O)[C@H]1[C@H](O)C[C@@]2(C)[C@@H]3CC=C(C(C)(C)C(=O)O)[C@@H](CC(=O)O)[C@]3(C)C(=O)C[C@]12C | Active |
| CC(=O)OC(C)(C)/C=C/C(=O)[C@](C)(O)[C@H]1[C@H](O)C[C@@]2(C)[C@@H]3CC=C4[C@@H](C[C@H](O)C(=O)C4(C)C)[C@]3(C)C(=O)C[C@]12C | Active |

| Compound | Activity |
| --- | --- |
| CC(=O)O[C@@H]1C[C@@]2(C)[C@@H]3CC=C4[C@@H](CC(=O)[C@H](OC(C)=O)C4(C)C)[C@]3(C)C(=O)C[C@]2(C)[C@H]1[C@@](C)(O)C(=O)CCC(C)(C)OC(C)=O | inactive |
| CC(=O)OC(C)(C)[C@@H](O)CC(=O)[C@](C)(O)[C@H]1[C@H](O)C[C@@]2(C)[C@@H]3[C@@H](O)C=C4[C@@H](CC(=O)[C@@H](O)C4(C)C)[C@]3(C)C(=O)C[C@]12C | Active |
| CC(C)(O)CCC(=O)[C@](C)(O)[C@H]1[C@H](O)C[C@@]2(C)[C@@H]3CC=C4[C@@H](C[C@H](O)C(=O)C4(C)C)[C@]3(C)C(=O)C[C@]12C | Active |
| CC(=O)OC(C)(C)/C=C/C(=O)[C@](C)(O)[C@H]1[C@H](O)C[C@@]2(C)[C@@H]3CC=C4[C@@H](C[C@H](OC5O[C@H](CO)[C@@H](O)[C@H](O)[C@H]5C)C(=O)C4(C)C)[C@]3(C)C(=O)C[C@]12C (stereo not given in full) | Active |
| CC(=O)OC(C)(C)CCC(=O)[C@](C)(O)[C@H]1C(=O)C[C@@]2(C)[C@@H]3CC=C4[C@@H](C[C@H](O)C(=O)C4(C)C)[C@]3(C)C(=O)C[C@]12C | inactive |
| CC(=O)O[C@H]1C[C@@H]2C(=CC(=O)[C@@H]3[C@@]2(C)C(=O)C[C@]2(C)[C@@H]([C@@](C)(O)C(=O)/C=C/C(C)(C)OC(C)=O)[C@H](OC(=O)O)C[C@@]32C)C(C)(C)C1=O | Active |
| CO[C@H](CC(=O)[C@](C)(O)[C@H]1[C@H](O)C[C@@]2(C)[C@@H]3CC=C4[C@@H](C[C@H](O)C(=O)C4(C)C)[C@]3(C)C(=O)C[C@]12C)C(C)(C)O | Active |
| CC(=O)OC(C)(C)CCC(=O)[C@](C)(O)[C@H]1[C@H](O)C[C@@]2(C)[C@@H]3[C@@H](O)C=C4[C@@H](CC(=O)[C@@H](O)C4(C)C)[C@]3(C)C(=O)C[C@]12C | Active |
| CC(=O)OC(C)(C)CCC(=O)[C@](C)(O)[C@H]1[C@H](O)C[C@@]2(C)[C@@H]3CC=C4[C@@H](C[C@H](O)C(=O)C4(C)C)[C@]3(C)C(=O)C[C@]12C | Active |
| CC(=O)OC(C)(C)/C=C/C(=O)[C@](C)(O)[C@H]1C(=O)C[C@@]2(C)[C@@H]3CC=C4[C@@H](CC(=O)C(=O)C4(C)C)[C@]3(C)C(=O)C[C@]12C | inactive |
| CC(=O)OC(C)(C)CCC(=O)[C@](C)(O)[C@H]1[C@H](O)C[C@@]2(C)[C@@H]3[C@@H](O)C=C4[C@@H](C[C@H](O)C(=O)C4(C)C)[C@]3(C)C(=O)C[C@]12C | Active |
| CC(C)(O)/C=C/C(=O)[C@](C)(O)[C@H]1[C@H](O)C[C@@]2(C)[C@@H]3CC=C4[C@@H](C=C(O)C(=O)C4(C)C)[C@]3(C)C(=O)C[C@]12C | Active |
| CC(=O)O[C@H]1C[C@@H]2C(=CC[C@@H]3[C@@]2(C)C(=O)C[C@]2(C)[C@@H]([C@@](C)(O)C(=O)/C=C/C(C)(C)OC(C)=O)[C@H](OC(=O)O)C[C@@]32C)C(C)(C)C1=O | inactive |
| CC(=O)OC(C)(C)CCC(=O)[C@](C)(O)[C@H]1[C@H](O)C[C@@]2(C)[C@@H]3CC=C4[C@@H](C[C@H](OC(=O)c5ccccc5)C(=O)C4(C)C)[C@]3(C)C(=O)C[C@]12C | inactive |
| CC(=O)OC(C)(C)CCC(=O)[C@](C)(O)[C@H]1[C@H](O)C[C@@]2(C)[C@@H]3[C@@H](O)C=C4[C@@H](CC(=O)[C@H](O)C4(C)C)[C@]3(C)C(=O)C[C@]12C | Active |
| CC(=O)O[C@H]1C[C@@H]2C(=CC[C@@H]3[C@@]2(C)C(=O)C[C@]2(C)[C@@H]([C@@](C)(O)C(=O)/C=C/C(C)(C)OC(C)=O)[C@H](O)C[C@@]32C)C(C)(C)C1=O | inactive |
| CC(=O)O[C@@H]1C[C@@]2(C)[C@@H]3CC=C4[C@@H](CC(=O)[C@H](O)C4(C)C)[C@]3(C)C(=O)C[C@]2(C)[C@H]1[C@@](C)(O)C(=O)CCC(C)(C)OC(C)=O | inactive |
| CC(C)(O)/C=C/C(=O)[C@](C)(O)[C@H]1[C@H](O)C[C@@]2(C)[C@@H]3CC=C4[C@@H](C[C@H](O)[C@@H](O)C4(C)C)[C@]3(C)C(=O)C[C@]12C | Active |
| CC1(C)C(=O)[C@@H](O)C[C@@H]2C1=CC[C@@H]1[C@@]2(C)C(=O)C[C@]2(C)[C@@H]([C@@](C)(O)C(=O)C[C@H](O)C(C)(C)O)[C@H](O)C[C@@]12C | Active |
| CC(=O)O[C@H]1C[C@@H]2C(=CC[C@@H]3[C@@]2(C)C(=O)C[C@]2(C)[C@@H]([C@@](C)(O)C(=O)CCC(C)(C)OC(C)=O)[C@H](OC(C)=O)C[C@@]32C)C(C)(C)C1=O | inactive |
| CC(=O)O[C@@H]1C[C@@]2(C)[C@@H]3CC=C4[C@@H](C[C@H](O)C(=O)C4(C)C)[C@]3(C)C(=O)C[C@]2(C)[C@H]1[C@@](C)(O)C(=O)/C=C/C(C)(C)OC(C)=O | inactive |
| CC(C)(O)CCC(=O)[C@](C)(O)[C@H]1[C@H](O)C[C@@]2(C)[C@@H]3CC=C4[C@@H](C=C(O)C(=O)C4(C)C)[C@]3(C)C(=O)C[C@]12C | Active |
